Measured values pooled from the literature.
Target: Death-associated protein kinase 2 (DAPK2, Homo sapiens, UniProt Q9UIK4)

For CS(=O)(=O)N1CCCC(NC(=O)[C@H](CCC2CCCCC2)NC(=O)c2ccc(CNc3ncnc4c3nnn4-c3ccccc3)cc2)C1 (stereo partly shown), the remaining binding was 90% (cell-free assay; competition with immobilised ligand; 0.1 µM).
The remaining binding of c1cncc(-c2cccc(Nc3nccc(NC4CCCCC4)n3)c2)c1 is reported as 84% (binding; competition with immobilised ligand; 10 µM).
For FC(F)(F)Oc1cccc(-c2cnc3ccc(-c4ccncc4)nn23)c1, the remaining binding was 66% (cell-free assay; competition with immobilised ligand; 5 µM).
Nc1c(C(=O)NCc2ccc(C(=O)NCCCC3CCCCC3)cc2)cnn1-c1ccccc1 gave a remaining binding of 100% (cell-free assay; competition with immobilised ligand; 0.1 µM).
CN(CCCC(F)(F)F)c1nccc(-c2cnn3ncccc23)n1 has a remaining binding of 97% (binding; 1 µM).
CN(C)C(=O)Cn1cc(-c2nc(C3(c4ccc(-c5cnc(N)nc5)cc4)CC3)no2)cn1 gave a remaining binding of 86% (cell-free assay; competition with immobilised ligand; 1 µM).
For CC1CCCN1c1nccc(-c2cnn3ncccc23)n1 (stereo not shown), the remaining binding was 86% (binding; 1 µM).
For CC(=O)C1=C(C)N(c2cccc(C(F)(F)F)c2)C(=O)N[C@@H]1c1ccc(C#N)nc1, the remaining binding was 79.2% (cell-free assay; competition with immobilised ligand; 1 µM).
With C=CC(=O)N1CCC(C(=O)NCC(=O)N2CCN(c3nc(-c4cnc(N)nc4C(F)F)nc(N4CCOCC4)n3)CC2)CC1 the remaining binding was 95% (binding; competition with immobilised ligand; 1 µM).
Cn1nc(C(F)(F)F)cc1-c1cnc(N2CCc3cc(S(=O)(=O)Nc4c(F)cc(Cl)cc4F)cc(N4CCCC4=O)c32)nc1 gave a remaining binding of 94% (cell-free assay; competition with immobilised ligand; 1 µM).
O=C(c1ccc(Nc2nccc(-c3cc4ccccc4s3)n2)cc1)N1CCC(N2CCCC2)CC1 has a remaining binding of 19% (binding; competition with immobilised ligand; 1 µM).
With C[C@H]1CCN(c2nccc(-c3cnn4ncccc34)n2)C1 the remaining binding was 72% (binding; 1 µM).
With CNC(=O)[C@@H]1CC[C@@H](n2c(-c3ccc4cnccc4c3)nc3ccc(C(=O)NCc4cccc(C(N)=O)c4)cc32)C1 the remaining binding was 100% (binding; competition with immobilised ligand; 1 µM).
For O=C(Nc1c[nH]nc1C(=O)NC1CCNCC1)c1cc(F)cc(F)c1, the remaining binding was 100% (binding; competition with immobilised ligand; 1 µM).
CN(c1ccnc(CNc2nc(Nc3ccc4c(c3)CC(=O)N4)ncc2C(F)(F)F)n1)S(C)(=O)=O gave a remaining binding of 58% (cell-free assay; competition with immobilised ligand; 1 µM).
The remaining binding of Cc1cnc(Nc2ccc(C(=O)N3CCC(N4CCCC4)CC3)cc2)nc1-c1cc2ccccc2s1 is reported as 8.9% (binding; competition with immobilised ligand; 1 µM).
CN(C)c1nccc(-c2cnn3ncccc23)n1 gave a remaining binding of 90% (binding; 1 µM).
The remaining binding of N#CC1(c2ccccn2)CCN(Cc2cc(C(=O)N3CCCC3)c(=O)n3ccccc23)CC1 is reported as 94% (cell-free assay; competition with immobilised ligand; 1 µM).
For Cc1cnn2ncc(-c3ccnc(N(C)C)n3)c2c1, the remaining binding was 87% (binding; 1 µM).
With COc1ncc2cc3ccccc3nc2c1C#N the remaining binding was 97% (cell-free assay; competition with immobilised ligand; 5 µM).
c1cnn2ncc(-c3ccnc(N4CCC45COC5)n3)c2c1 has a remaining binding of 70% (binding; 1 µM).
The remaining binding of O=C(NCCCN1CCOCC1)c1ccc(Nc2nccc(-c3cc4ccccc4s3)n2)cc1 is reported as 18% (binding; competition with immobilised ligand; 1 µM).
